Reference: ChEMBL document CHEMBL3243985, “Synthesis of two metabolites of (+)-propoxyphene” (J Med Chem, 1977)
Active and inactive are the calls of the source. No cut-off for these calls is given here.

How the values were obtained:
[1] = test system: Mus musculus; assay: Analgesic activity in sc dosed mouse assessed as inhibition of acetic acid-induced writhing in presence of 10 mg/kg naloxone; type: functional, organism-based; parameters: dose 10 mg/kg; conditions: at 10 mg/kg
[2] = species on record: Mus musculus; assay: Toxicity in mouse assessed as scratching at injection site at 1 mg/ml; type: organism-based; conditions: in vivo
[3] = test system: Mus musculus; assay: Analgesic activity in sc dosed mouse assessed as inhibition of acetic acid-induced writhing; type: functional
How it was run: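 Test agents were given to mice by subcutaneous injection, and doses were expressed in mg/kg. The ED50 was derived from the dose-response data and reported with 95% confidence limits.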

[4] = test system: Mus musculus; assay: Analgesic activity in sc dosed mouse assessed as peak inhibition of acetic acid-induced writhing measured at 5 to 15 mins; type: functional, organism-based
[5] = test system: Mus musculus; assay: Analgesic activity in sc dosed mouse assessed as inhibition of acetic acid-induced writhing measured at 30 to 60 mins; type: functional, organism-based
[6] = test system: Mus musculus; assay: Analgesic activity in mouse assessed as inhibition of acetic acid-induced writhing at 100 mg/kg, sc; type: functional, organism-based; parameters: dose 100 mg/kg

Row | Structure (SMILES) | inhibition [1] | Activity [2] | ED50 [3] | inhibition [4] | inhibition [5] | inhibition [6]
1 | CCC(=O)O[C@](Cc1ccccc1)(c1ccccc1)[C@H](C)CN | inactive | Toxic | 25 mg/kg | Active | Active | 
2 | CCC(=O)OC(Cc1ccccc1)(c1ccccc1)C(C)CN.Cl (racemic) | inactive | Toxic | 51 mg/kg | Active | Active | 
3 | CCC1=NCC(C)C(Cc2ccccc2)(c2ccccc2)O1 (racemic) |  |  |  |  |  | inactive
4 | CCC(=O)O[C@](Cc1ccccc1)(c1ccccc1)[C@H](C)CN(C)C [PROPOXYPHENE] |  |  | 6.9 mg/kg |  |  | 
